Assay results pooled from the literature.
Protocols differ between the studies behind these lines.

NC(=O)C(c1ccccc1)(c1ccc(F)cc1)c1ccc(F)cc1  concentration (female Lewis rat, brain; intraperitoneal, 50 mg/kg, 1 h, single dose): 43 µM
COc1ccc(C)c2sc(NC(=O)c3ccncc3)nc12  concentration (rat, brain; oral, 10 mg/kg, 1 h): ~10 µM
CCc1cc(-c2noc(-c3cc(OC)nc(C4CCCC4)c3)n2)cc(C)c1OC[C@@H](O)CO  concentration (Wistar rat, plasma; oral, 0.3 mg/kg, 6 h, single dose): 12.7 ng/mL
COc1ccc2c(=O)n(C)c(-c3ccccc3)nc2c1  concentration (male Sprague-Dawley rat, brain; oral, 30 mg/kg, 30 min, single dose): 20.4 ng/g
CCOC(=O)[C@@]12C[C@@H]1[C@@H](n1ccc3c(NC)nc(C#Cc4ccc(Cl)s4)nc31)[C@H](O)[C@@H]2O  concentration (male Sprague-Dawley rat, plasma; oral, 3 mg/kg, 30 min): 48.4 ng/mL
COc1cccc(-c2n[nH]c(SCc3ccccn3)n2)c1OC  concentration (male Sprague-Dawley rat, plasma; oral, 30 mg/kg, 2 h, single dose): 9750 ng/mL
Cc1noc(C)c1Cn1cc(N2C(=O)CN(Cc3cccc(O)c3)C2=O)cn1  concentration (male Sprague-Dawley rat, plasma; oral, 100 mg/kg, 4 h): 42.5 ng/mL
Cc1ccc(-c2cc(C(F)(F)F)nn2-c2ccc(S(N)(=O)=O)cc2)cc1  concentration (male Sprague-Dawley rat, plasma; oral, 20 mg/kg, 8 h): 0.91 µM
Cc1noc(C)c1Cn1cc(N2C(=O)N(Cc3cccc(O)c3)C(C)(C)C2=O)cn1  concentration (male Sprague-Dawley rat, plasma; oral, 100 mg/kg, 24 h, single dose): 0 ng/mL
COc1nc(-c2cc(C)c(N[C@@H](C)c3cc(F)cc(F)c3)nn2)ccc1-n1cnc(C)c1  concentration (male Sprague-Dawley rat, CSF; oral, 50 mg/kg, 4 h, multiple doses, once daily): 301 ng/mL
